KCNK9 block: blocks the human KCNK9 two-pore domain potassium channel | HEK293 KCNK9, FluxOR thallium flux fluorescence; active compounds read low | B-score at 10 µM | 310,000 tested, 1.2% active;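 active means ratio B-score over 3 SD below the library mean, with starting fluorescence within 5 SD of its mean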;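 further: negative B-score means less thallium flux so channel inhibition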
KCNQ1 pot: potentiates or activates the human KCNQ1 potassium channel | P51787 | CHO-K1 KCNQ1, thallium flux FluxOR fluorescence; active compounds read high | B-score at 10 µM | 310,000 tested, 0.35% active | AID 2648;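 active means fluorescence ratio B-score, a plate-corrected score, at least three library SD, with initial intensity B-score within 5 SD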
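Material: CHO-K1 cells stably expressing KCNQ1. Medium: assay buffer for compound exposure, DMSO matched across wells. Reagent: K+/Tl+ depolarizing stimulus. Compound dosing: single-concentration screen. Times: 37 °C overnight plating, 90-min dark dye load, 20-min compound pretreatment. Technique: FluxOR Tl+ flux fluorescence.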
Cl transport mod: modulators of human KCC2 chloride dependent transport. 190,000 tested, 2.2% active. Q9H2X9. AID 1456. B-score of Tl+ flux slope (higher = more flux/activation; lower = inhibition) at 10 µM. KCC2 cells, thallium flux FluoZin-2 fluorescence;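 active means thallium flux slope and its plate-corrected score both differing from the plate sample mean at a set confidence after two filtering rounds, in either direction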;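 further: slope of fluorescence scaled to starting intensity during 10 to 20 s after thallium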
hERG protect: shields human hERG channel from block by proarrhythmic agents. CHO-hERG, FluxOR thallium flux, dofetilide IC70 present. activation (rescue from dofetilide block), less the hit threshold, % at 10 µM. 310,000 tested, 0.51% active;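 active means activation above the mean of controls blocked by dofetilide plus 5 SD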;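 further: thallium influx through hERG after potassium depolarization seen as dye fluorescence rise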
KCNK3 block: human KCNK3 channel inhibition, primary screen | 340,000 tested, 0.84% active | B-score at 10 µM | CHO-KCNK3 thallium flux, FluxOR fluorescence; active compounds read low;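 active means B-score under library mean minus 4 SD, starting fluorescence ratio at most library mean plus 5 SD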;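 further: more negative B-score means stronger inhibition of thallium flux through KCNK3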
Target sequence (O14649 whole entry, looked up): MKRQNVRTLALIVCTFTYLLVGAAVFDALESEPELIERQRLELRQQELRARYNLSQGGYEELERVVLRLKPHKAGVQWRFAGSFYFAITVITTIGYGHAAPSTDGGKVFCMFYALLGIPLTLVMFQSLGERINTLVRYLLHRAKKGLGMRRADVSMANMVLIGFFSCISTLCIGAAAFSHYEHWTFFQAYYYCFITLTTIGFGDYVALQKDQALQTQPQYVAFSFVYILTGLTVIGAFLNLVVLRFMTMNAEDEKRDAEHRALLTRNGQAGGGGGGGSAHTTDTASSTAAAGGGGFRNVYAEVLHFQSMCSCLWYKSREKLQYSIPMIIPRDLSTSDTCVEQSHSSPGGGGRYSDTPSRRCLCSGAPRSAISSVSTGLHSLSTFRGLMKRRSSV
KCNQ1 inh: blocks the human KCNQ1 potassium channel | CHO-K1 KCNQ1, FluxOR thallium flux fluorescence; active compounds read high | B-score at 10 µM | 310,000 tested, 1.3% active;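 active means compounds whose thallium flux B-score, printed positive for inhibition, exceeds three library SD while starting fluorescence stays within three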;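 further: channel opened by potassium depolarization with thallium stimulus after 20 min compound exposure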
KCNK9 inh conf: confirmation of human KCNK9 potassium channel inhibitors. shares compounds with KCNK9 block. HEK293 KCNK9 cells, FluxOR thallium flux fluorescence. inhibition, % at 10 µM. 4,900 tested, 43% active. AID 492992;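 active means thallium signal inhibited by more than 5 SD of the compound-free buffer control wells, on both duplicate plates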
Kir21 sel: selectivity of KCNK9 modulators against mouse Kir2.1. AID 492993. 4,900 tested, 4% active. Kir2.1 cells, FluxOR thallium flux fluorescence. inhibition, % at 10 µM. shares compounds with KCNK9 block;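 active means thallium signal drop more than 5 SD beyond the mean of the no-compound control wells, seen in both duplicate plates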;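 further: signal is fluorescence rise after thallium addition divided by baseline fluorescence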
Target sequence (P35561 whole entry, looked up): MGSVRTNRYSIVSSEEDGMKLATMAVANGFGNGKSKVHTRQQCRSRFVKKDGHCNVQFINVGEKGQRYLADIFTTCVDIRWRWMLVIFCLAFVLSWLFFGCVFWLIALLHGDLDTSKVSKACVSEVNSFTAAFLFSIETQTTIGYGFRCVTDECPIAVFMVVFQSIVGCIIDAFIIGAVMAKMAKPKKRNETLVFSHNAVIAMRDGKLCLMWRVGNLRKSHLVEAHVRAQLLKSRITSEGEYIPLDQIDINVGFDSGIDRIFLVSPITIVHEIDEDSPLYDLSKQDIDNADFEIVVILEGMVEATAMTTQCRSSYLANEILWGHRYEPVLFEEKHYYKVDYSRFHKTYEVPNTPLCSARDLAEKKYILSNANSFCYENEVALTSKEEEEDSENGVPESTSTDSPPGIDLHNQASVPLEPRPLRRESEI
HEK293 Tl ctr: second check of KCNK9 modulator effects in non-induced HEK293 cells | AID 492997 | inhibition, % at 10 µM | FluxOR thallium flux | 4,900 tested, 40% active | shares compounds with KCNK9 block;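 active means thallium signal drop beyond 5 SD of the untreated control mean, on both duplicate plates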
Of the large screens only hits and unclear results are named; the others gave an inactive call (follow-up assays come after a bar, where shown). An excerpt weighted towards active compounds, which were near 4.1% of everything screened.

CCOc1cc(CNCCSc2nnnn2C)cc(Br)c1OCc1ccccc1F	KCNK9 block -9.5 (no result: Cl transport mod) | KCNK9 inh conf inactive | Kir21 sel inactive | HEK293 Tl ctr 32%
CC12CC3(C)CC(C)(C1)CC(C(=O)NC(=S)NC(C)(C)C)(C2)C3	none | KCNK9 inh conf inactive | Kir21 sel inactive | HEK293 Tl ctr inactive
CCN(C(=O)CSc1nnc(-c2ccccc2OC)n1N)c1c(N)n(Cc2ccccc2)c(=O)[nH]c1=O	none (no result: KCNK9 block, KCNQ1 pot, Cl transport mod, hERG protect, KCNQ1 inh)
COc1ccccc1CNC(=O)c1sccc1C	none (no result: Cl transport mod)
NS(=O)(=O)c1ccc(CCNC(=O)c2ccc[nH]c2=S)cc1	none (no result: Cl transport mod)
CNC(=S)NNC(=O)c1sccc1OCc1ccc(Cl)cc1Cl	none (no result: Cl transport mod)
O=C(Sc1ccc(Cl)cc1)c1cccc(Cn2cc(C(F)(F)F)ccc2=O)c1	KCNK9 block -14 | KCNK9 inh conf 34% | Kir21 sel inactive | HEK293 Tl ctr 34%
O=c1cc(CSc2nnc(Nc3ccccc3F)s2)nc2sccn12	none
CCCCCCCC[n+]1cccc2c3ccccc3ccc21	KCNK9 block -14, KCNQ1 inh 9 | KCNK9 inh conf 62% | Kir21 sel 86% | HEK293 Tl ctr inactive
O=C1CC(N2CCN(S(=O)(=O)c3ccccc3F)CC2)C(=O)N1c1ccccc1F (stereo not drawn)	none (no result: KCNK9 block, KCNQ1 pot, Cl transport mod, hERG protect, KCNQ1 inh)
COc1ccc(/C=C/c2nc3ccccc3n2Cc2ccc(OC)c(OC)c2)cc1	KCNK9 block -8.1 | KCNK9 inh conf 58% | Kir21 sel inactive | HEK293 Tl ctr 33%
CCOC(=O)C1=C(C)N=C2SC(C)C(=O)N2C1c1ccc(OC(C)=O)c(OC)c1 (stereo not drawn)	KCNK9 block -15 | KCNK9 inh conf 63% | Kir21 sel inactive | HEK293 Tl ctr 34%
O=C(NC1CC1)C1=C[C@H](c2csc3ccccc23)C[C@H](OCc2ccc(CO)cc2)O1	none
CCOc1ccc(-c2nnc3ccc(SCC(=O)Nc4nc5ccccc5s4)nn23)cc1	none
Cc1cnc(C(=O)OC(C(=O)c2ccccc2)c2ccccc2)cn1 (stereo not drawn)	none (no result: KCNK9 block, KCNQ1 pot, Cl transport mod, hERG protect, KCNQ1 inh)
Cc1ccc2nc3c(cc2c1)c(NC(=O)c1ccccn1)nn3CC(C)C	none (no result: Cl transport mod)
COCCOc1ccc(C(F)(F)F)cc1NC(=O)c1ccc(C)cc1	none
COc1ccc(NS(=O)(=O)c2ccc3nc(COc4cccc5ccccc45)[nH]c3c2)cc1	none | KCNK9 inh conf inactive | Kir21 sel inactive | HEK293 Tl ctr inactive
O=C(O)C1(O)C[C@@H](O)C(O)[C@H](O)C1 (stereo partly drawn)	none (no result: KCNK9 block, KCNQ1 pot, Cl transport mod, hERG protect, KCNQ1 inh)
O=C(CCn1c(=O)oc2ccccc21)N1CCCCCC1	none
O=C(C[C@@H]1C/C=C\C[C@@H](NC(=O)OCC2c3ccccc3-c3ccccc32)C(=O)OCCNC1=O)N[C@@H](CO)Cc1ccccc1	none (no result: KCNK9 block, KCNQ1 pot, Cl transport mod, hERG protect, KCNQ1 inh)
N#Cc1cccc(N=c2ssnc2Cl)c1	hERG protect 5.2 | KCNK9 inh conf inactive | Kir21 sel inactive | HEK293 Tl ctr inactive
CCOC(=O)Cc1cnc(NC(=O)CSc2nc(C)cc(C)n2)s1	none | KCNK9 inh conf inactive | Kir21 sel inactive | HEK293 Tl ctr inactive
COc1ccc(-c2nc(CCl)cs2)cc1OC	none
CCCCc1ccc(S(=O)(=O)NCCCN2CCCC2=O)cc1	none (no result: Cl transport mod)
CCCOc1c(Br)cc(C2C3=C(CCCC3=O)N(CC)C3=C2C(=O)CCC3)cc1OC	KCNK9 block -8.45 | KCNK9 inh conf inactive | Kir21 sel inactive | HEK293 Tl ctr 31.0%
CCOC(=O)C1CCN(C(=O)c2cccc(S(=O)(=O)N3CCCc4ccccc43)c2)CC1	none (no result: KCNK9 block, KCNQ1 pot, Cl transport mod, hERG protect, KCNQ1 inh)
O=C(CCSc1nc(-c2ccco2)cc(C(F)(F)F)n1)N1CCN(c2ccccn2)CC1	none
CCN1CCCc2cc(CN(CCN3CCOCC3)C(=S)Nc3cccc(Cl)c3)ccc21	none | KCNK9 inh conf inactive | Kir21 sel inactive | HEK293 Tl ctr inactive
Cc1ccc(S[C@@H](CCN2CC[C@H](C)CCC2=O)c2ccccc2)cc1	KCNK9 block -9.4 (no result: Cl transport mod) | KCNK9 inh conf 66% | Kir21 sel inactive | HEK293 Tl ctr 34%
CCOc1ccccc1N1C(=O)CN(Cc2ccc(OC)c(OC)c2)C1=S	none (no result: Cl transport mod)
CCNc1nc(NCC)nc(N(C)/N=C/c2ccco2)n1	none (no result: Cl transport mod)
Cc1cc(C)c(OC2(c3ccccc3)OC(=O)c3ccccc32)c(C)c1 (stereo not drawn)	KCNK9 block -16.9 | KCNK9 inh conf 69.0% | Kir21 sel inactive | HEK293 Tl ctr 47.0%
CCOC(=O)C1(CCOc2ccccc2)CCN(Cc2nccn2CC)CC1	none
CC(C)C(=O)N1CCC(n2nccc2NC(=O)CCc2ccccc2)CC1	none (no result: Cl transport mod)
O=C(Nc1ccccc1)C1=C[C@H](c2csc3ccccc23)C[C@H](OCc2ccc(CO)cc2)O1	KCNK9 block -9.1 | KCNK9 inh conf 45.5% | Kir21 sel inactive | HEK293 Tl ctr 35.5%
O=C(/C(=C/c1ccc(Cl)cc1)c1nc2ccccc2[nH]1)c1cccs1	KCNK9 block -11, KCNQ1 inh 6 | KCNK9 inh conf 48% | Kir21 sel inactive | HEK293 Tl ctr 41%
CC(C)CCn1nc(C(=O)Nc2nc3c(s2)CCCC3)c2ccccc2c1=O	KCNK9 block -17 | KCNK9 inh conf 76% | Kir21 sel inactive | HEK293 Tl ctr inactive
CCN(CC(=O)Nc1ccc2c(c1)OCCO2)C(=O)c1ccc([N+](=O)[O-])s1	none (no result: KCNK9 block, KCNQ1 pot, Cl transport mod, hERG protect, KCNQ1 inh)
CN(CC(=O)NCC1CCCCC1)CC(=O)Nc1ccc(F)cc1	none (no result: KCNK9 block, KCNQ1 pot, Cl transport mod, hERG protect, KCNQ1 inh)
CN(Cc1ccc(C(C)(C)C)cc1)C(=O)c1ccc2c(=O)n3c(nc2c1)CCC3	none (no result: Cl transport mod)
COc1cc(Cl)c(C)cc1NC(=O)CN(C)C1CCS(=O)(=O)C1 (stereo not drawn)	none (no result: KCNK9 block, KCNQ1 pot, Cl transport mod, hERG protect, KCNQ1 inh)
CC(Nc1cccc2ccccc12)C(=O)N/N=C/c1ccc([N+](=O)[O-])cc1 (stereo not drawn)	none
Cc1nc(C(C)NC(=O)c2cc(COc3ccc(C)c(C)c3)on2)c(C)s1 (stereo not drawn)	none (no result: Cl transport mod) | KCNK9 inh conf inactive | Kir21 sel inactive | HEK293 Tl ctr inactive
COc1ccccc1C1CCN(Cc2ccc(Cl)cc2Cl)CC1	none (no result: Cl transport mod)
O=C(c1cc(COc2ccc(F)cc2F)on1)N1CCCC(c2ccccc2)C1 (stereo not drawn)	none | KCNK9 inh conf inactive | Kir21 sel inactive | HEK293 Tl ctr 36.0%
COc1cc(/C=C2\C(=N)N3N=CSC3=NC2=O)ccc1OS(=O)(=O)c1ccccc1	none (no result: Cl transport mod)
COc1ccccc1NC(=O)Nc1sccc1-c1nc2ccccc2s1	KCNK9 block -13 | KCNK9 inh conf 70% | Kir21 sel inactive | HEK293 Tl ctr 40%
